Series [1] has as its target T1, Prostaglandin G/H synthase 1 (Ovis aries, UniProt P05979).
T1 sequence (P05979 whole entry): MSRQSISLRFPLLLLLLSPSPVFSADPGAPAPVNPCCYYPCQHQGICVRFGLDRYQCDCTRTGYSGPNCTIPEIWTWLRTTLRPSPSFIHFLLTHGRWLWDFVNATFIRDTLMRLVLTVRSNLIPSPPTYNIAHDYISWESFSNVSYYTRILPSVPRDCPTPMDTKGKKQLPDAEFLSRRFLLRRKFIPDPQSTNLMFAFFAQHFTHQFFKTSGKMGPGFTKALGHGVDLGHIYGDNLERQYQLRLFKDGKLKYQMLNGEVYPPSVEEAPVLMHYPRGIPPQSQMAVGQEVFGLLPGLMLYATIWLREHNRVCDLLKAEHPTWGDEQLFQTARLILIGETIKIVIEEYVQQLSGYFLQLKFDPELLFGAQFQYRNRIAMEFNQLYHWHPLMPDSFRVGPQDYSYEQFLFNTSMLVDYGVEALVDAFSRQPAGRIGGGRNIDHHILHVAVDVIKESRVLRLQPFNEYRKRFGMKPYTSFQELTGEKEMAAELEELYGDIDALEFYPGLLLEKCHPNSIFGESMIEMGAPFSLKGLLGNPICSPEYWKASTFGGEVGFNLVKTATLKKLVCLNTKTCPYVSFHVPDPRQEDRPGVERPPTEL
Kind of series: Inhibition of ovine COX1 assessed as reduction in PGF2alpha production by ELISA. In short, it runs like this: (§1)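 Ovine COX1 or human COX2 reaction in a commercial inhibitor screening kit. PGH2 formed is reduced with SnCl2 to PGF2α, which is quantified by enzyme immunoassay (absorbance). Single-point inhibition at 100 µM given as % ± SE. IC50 by linear regression. Mean ± SE of at least three experiments.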

The target in series [2] is T2, Aldo-keto reductase family 1 member C3 (Homo sapiens, UniProt P42330).
T2 sequence (P42330 whole entry): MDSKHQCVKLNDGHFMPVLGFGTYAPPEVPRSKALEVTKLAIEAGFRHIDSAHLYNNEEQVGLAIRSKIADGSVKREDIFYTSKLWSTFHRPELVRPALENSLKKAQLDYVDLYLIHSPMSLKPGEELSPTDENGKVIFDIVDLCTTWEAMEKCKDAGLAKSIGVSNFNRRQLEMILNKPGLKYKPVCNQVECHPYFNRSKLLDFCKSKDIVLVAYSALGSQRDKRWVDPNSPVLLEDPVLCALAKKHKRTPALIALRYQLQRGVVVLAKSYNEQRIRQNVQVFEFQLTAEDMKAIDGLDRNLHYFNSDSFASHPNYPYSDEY
Kind of series: Inhibition of recombinant N-terminal GST-tagged human AKR1C3 expressed in Escherichia coli BL21 (DE) Codon Plus RP cells using S-tetralol as substrate in presence of NADP+ by fluorimetric analysis.

Series [3] concerns the target Prostaglandin G/H synthase 2 (Homo sapiens) (UniProt P35354). Briefly: Inhibition of human COX2 assessed as reduction in PGF2alpha production at 100 uM by ELISA. The conditions noted are these: human COX2 enzyme. Background: In an ELISA, binding on a coated surface is turned into a signal by an enzyme label.
Series [4] has as its system CWR22R. Briefly: Antiproliferative activity against human 22Rv1 cells after 72 hrs by sulforhodamine B colorimetric assay. The class given is functional, cell-based. The conditions noted are these: 22Rv1, 72 h. For orientation: The SRB assay estimates cell density from bound dye.
The test system of series [5] is CWR22R. Kind of series: Reduction in PSA expression level in human 22Rv1 cells by Western blot analysis. The class given is functional, cell-based. In short, it runs like this:
(§2)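 22RV1 treated for 72 h at three concentrations. Viable cells lysed in RIPA buffer with protease inhibitors, protein measured by Bradford, 20 µg run on SDS-PAGE and transferred to nitrocellulose. Probed overnight at 4 °C with goat polyclonal anti-PSA (1:500), β-actin as reference, HRP secondary, ECL detection; Ponceau staining as loading check.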

Series [6] deals with T3, COX1 (prostaglandin G/H synthase 1) (Ovis aries, UniProt P05979).
T3 sequence (P05979 whole entry): T1 sequence (P05979 whole entry)
Briefly: Inhibition of ovine COX1 assessed as reduction in PGF2alpha production at 100 uM by ELISA. Particulars: sheep, ovine COX1 enzyme. In short, it runs like this: as §1

Series [7] deals with T4, Aldo-keto reductase family 1 member C2 (Homo sapiens, UniProt P52895).
T4 sequence (P52895 whole entry): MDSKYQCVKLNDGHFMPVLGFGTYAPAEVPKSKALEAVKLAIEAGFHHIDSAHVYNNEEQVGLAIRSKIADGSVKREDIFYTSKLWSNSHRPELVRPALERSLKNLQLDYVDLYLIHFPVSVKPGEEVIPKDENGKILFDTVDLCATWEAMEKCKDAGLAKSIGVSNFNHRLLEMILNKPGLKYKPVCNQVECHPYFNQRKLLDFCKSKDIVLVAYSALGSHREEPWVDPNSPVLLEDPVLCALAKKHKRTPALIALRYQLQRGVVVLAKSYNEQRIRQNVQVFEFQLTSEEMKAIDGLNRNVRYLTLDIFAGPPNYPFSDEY
Kind of series: Inhibition of recombinant N-terminal GST-tagged human AKR1C2 expressed in Escherichia coli BL21 (DE) Codon Plus RP cells using S-tetralol as substrate in presence of NADP+ by fluorimetric analysis. A digest of the protocol:
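GST-tagged AKR1C2 purified on glutathione sepharose with thrombin cleavage. Percent inhibition from initial velocities versus solvent controls. IC50 as means of two experiments, each in triplicate.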

The test system of series [8] is CWR22R. Kind of series: Synergistic antiproliferative activity against human 22Rv1 cells assessed as reduction in cell viability at 20 uM after 72 hrs in presence of abiraterone by sulforhodamine B colorimetric proliferation assay. The class given is functional.
Series [9] has as its system CWR22R. Kind of series: Synergistic antiproliferative activity against human 22Rv1 cells assessed as reduction in cell viability at 20 uM after 72 hrs in presence of enzalutamide by sulforhodamine B colorimetric proliferation assay. It is filed as functional.
The test system of series [10] is CWR22R. Briefly: Potency index, ratio of IC50 for flufenamic acid to IC50 for test compound for antiproliferative activity against human 22Rv1 cells after 72 hrs by sulforhodamine B colorimetric assay. It is filed as functional.
Series [11] addresses T5, Aldo-keto reductase family 1 member C3 (Homo sapiens) (UniProt P42330).
T5 sequence (whole entry): T2 sequence (P42330 whole entry)
Kind of series: Inhibition of AKR1C3-mediated testosterone production in human 22Rv1 cells preincubated for 1 hr followed by androstenedione addition and measured after 24 hrs by ELISA. The class given is cell-based. In short, it runs like this:
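22RV1 at 30,000 cells/well in RPMI with 10% charcoal-stripped serum, 37 °C, 5% CO2, 24 h. Inhibitor added at 4 concentrations for 1 h, then androstenedione 28 nM; further 24 h. Testosterone in supernatant quantified by ELISA. Means of two separate experiments, each in triplicate.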

The subject of series [12] is CWR22R. Kind of series: Antiproliferative activity against human 22Rv1 cells assessed as inhibition of cell proliferation at 100 uM after 72 hrs by sulforhodamine B colorimetric assay. It is filed as functional. Particulars: 22Rv1, 72 h.
In series [13] the test system is CWR22R. Kind of series: Reduction in PSA expression level in human 22Rv1 cells at 1 to 30 uM by Western blot analysis. It is filed as functional, cell-based. In short, it runs like this:
as §2

Calls of active or inactive are those of the source. No cut-off for these calls is given here.

Broadly, the IC50 is the concentration that gives 50% inhibition. The inhibition is the percentage by which the read-out fell short of the control.

Chain of Prostaglandin G/H synthase 2 (Homo sapiens) (P35354 whole entry, looked up): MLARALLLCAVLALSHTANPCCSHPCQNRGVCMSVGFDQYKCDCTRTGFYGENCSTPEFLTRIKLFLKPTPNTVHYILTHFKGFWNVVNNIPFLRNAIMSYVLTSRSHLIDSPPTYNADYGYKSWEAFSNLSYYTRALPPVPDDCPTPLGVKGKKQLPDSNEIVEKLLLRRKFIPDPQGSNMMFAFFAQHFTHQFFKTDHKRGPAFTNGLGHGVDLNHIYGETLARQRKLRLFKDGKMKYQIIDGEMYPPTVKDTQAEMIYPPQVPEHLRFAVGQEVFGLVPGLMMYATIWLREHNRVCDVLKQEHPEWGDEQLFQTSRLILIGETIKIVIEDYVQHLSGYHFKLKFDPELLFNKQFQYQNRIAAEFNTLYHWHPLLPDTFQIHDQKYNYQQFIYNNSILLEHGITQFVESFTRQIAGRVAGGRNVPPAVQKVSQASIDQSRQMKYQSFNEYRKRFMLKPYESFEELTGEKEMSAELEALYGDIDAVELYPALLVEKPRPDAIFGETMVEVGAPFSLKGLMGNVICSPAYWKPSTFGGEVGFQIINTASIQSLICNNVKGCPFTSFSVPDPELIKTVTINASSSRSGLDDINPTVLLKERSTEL

For the compound `COc1ccc(Cn2nnc(O)c2C(=O)Nc2cccc(C(F)(F)F)c2)cc1OC`, the IC50 in [1] is over 100 µM; in series [2] it was 0.4 µM; in the series with CWR22R [4], 59.2 µM; in series [7], 108 µM. The values for the inhibition at 100 µM in [3] and in [6] were 0.87% and 0%, respectively. For the same compound, in the series on CWR22R [5], the Activity result was “Dose-dependent effect”.

`Oc1noc2cccc(Nc3cc(C(F)(F)F)cc(C(F)(F)F)c3)c12`: the Activity in the series with CWR22R [8] and in the series on CWR22R [9] was 10 - 25% each time. The IC50 was over 100 µM in [1] and 119 µM in series [7]. The inhibition at 100 µM worked out at 0% in series [3] and 2.1% in series [6].

With `O=C(Nc1cccc(C(F)(F)F)c1)c1c(O)nnn1Cc1ccc(OC(F)(F)F)cc1`, the Activity was 10 - 25% in the series on CWR22R [8], 10 - 25% in the series on CWR22R [9] and “Dose-dependent effect” in the series on CWR22R [5]. For the same compound, the IC50 in [1] was over 100 µM; in series [2] it was 0.19 µM; in the series with CWR22R [4] it was 31.3 µM; in series [7], 54.9 µM. Also, in the series on CWR22R [10], the “Ratio IC50” value is given as “>=4”. In series [11], the inhibition entry is “Dose-dependent effect”. Moreover, the inhibition at 100 µM in series [3] and in series [6] was 0% each time.

With `O=[N+]([O-])c1cccc(Nc2cccc3onc(O)c23)c1`, the IC50 is over 100 µM in [1], 1.41 µM in [2], over 100 µM with CWR22R [4] and 5.7 µM in [7]. In addition, the values for the inhibition at 100 µM (in series [3]; with CWR22R [12]; in series [6]) were 0.37%, 31.1% and 0%, respectively.

As to `Oc1noc2cccc(Nc3cccc(S(F)(F)(F)(F)F)c3)c12`, the IC50 in [1] is over 100 µM; in series [2], 0.31 µM; in the series on CWR22R [4], 64.9 µM; in [7] it was 4.29 µM. The inhibition at 100 µM came out at 4.3% in [3] and 0% in series [6].

As for `COc1ccc(Cn2nnc(O)c2C(=O)Nc2cccc(C(F)(F)F)c2)cc1`, in the series with CWR22R [13], the outcome was inactive.

As to `Oc1noc2ccc(Nc3cccc(C(F)(F)F)c3)cc12`, the IC50 in [1] was over 100 µM; in [2], 3.48 µM; in the series with CWR22R [4], 74.8 µM; in [7], 66.9 µM. Moreover, the inhibition at 100 µM was found to be 0% in series [3] and 29% in [6].

On to `Oc1noc2cccc(Nc3cccc(C(F)(F)F)c3)c12`, for which the IC50 is over 100 µM in series [1], 0.55 µM in series [2], 64.8 µM with CWR22R [4] and 4.38 µM in [7]. For the same compound, the values for the inhibition at 100 µM in series [3] and in series [6] were 13% and 29%, respectively.
